TRPC4 PAM: TRPC4 (mouse) allosteric potentiation; hit rate 0.42% among 310,000; Q9QUQ5; B-score at 10 µM; HEK293 TRPC4beta/mu-opioid, DAMGO EC20, Fluo-4 Ca2+ flux; active compounds read high;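 active means B-score of calcium response area above 5 SD of library B-scores, with initial fluorescence ratio within 5 SD of library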;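 further: B-score of integrated fluorescence ratio over time as area under calcium response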
TRPC4 act: TRPC4 (mouse) channel activation; Q9QUQ5; HEK293 TRPC4beta/mu-opioid, Fluo4 calcium fluorescence; active compounds read high; B-score at 10 µM; hit rate 0.49% among 310,000;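 active means B-score above 5 SD of library B-scores, and initial fluorescence ratio not above library mean plus 5 SD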;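 further: positive B-score marks a calcium rise read as TRPC4 activation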
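Material: HEK293 stable line with TRPC4beta plus mu-opioid receptor; technique: Fluo4 calcium-sensitive dye fluorescence, kinetic, 1 Hz baseline; timing: Fluo4 dye loading 45 min at room temperature, 110 s recording; controls: assay buffer as low control, maximal DAMGO as high control; read-out: integrated baseline-normalised fluorescence ratio, converted to per-well B score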
TRPC6 activator: activates the mouse TRPC6 cation channel | Q61143 | HEK293-TRPC6 membrane potential dye fluorescence; active compounds read high | B-score at 10 µM | hit rate 0.13% among 310,000 | AID 2550;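 active means B-score of the integrated fluorescence ratio above library mean plus 3 SD, and starting fluorescence ratio within library mean plus 5 SD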;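 further: higher score means more depolarization so channel activation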
Target sequence (Q61143 whole entry, looked up): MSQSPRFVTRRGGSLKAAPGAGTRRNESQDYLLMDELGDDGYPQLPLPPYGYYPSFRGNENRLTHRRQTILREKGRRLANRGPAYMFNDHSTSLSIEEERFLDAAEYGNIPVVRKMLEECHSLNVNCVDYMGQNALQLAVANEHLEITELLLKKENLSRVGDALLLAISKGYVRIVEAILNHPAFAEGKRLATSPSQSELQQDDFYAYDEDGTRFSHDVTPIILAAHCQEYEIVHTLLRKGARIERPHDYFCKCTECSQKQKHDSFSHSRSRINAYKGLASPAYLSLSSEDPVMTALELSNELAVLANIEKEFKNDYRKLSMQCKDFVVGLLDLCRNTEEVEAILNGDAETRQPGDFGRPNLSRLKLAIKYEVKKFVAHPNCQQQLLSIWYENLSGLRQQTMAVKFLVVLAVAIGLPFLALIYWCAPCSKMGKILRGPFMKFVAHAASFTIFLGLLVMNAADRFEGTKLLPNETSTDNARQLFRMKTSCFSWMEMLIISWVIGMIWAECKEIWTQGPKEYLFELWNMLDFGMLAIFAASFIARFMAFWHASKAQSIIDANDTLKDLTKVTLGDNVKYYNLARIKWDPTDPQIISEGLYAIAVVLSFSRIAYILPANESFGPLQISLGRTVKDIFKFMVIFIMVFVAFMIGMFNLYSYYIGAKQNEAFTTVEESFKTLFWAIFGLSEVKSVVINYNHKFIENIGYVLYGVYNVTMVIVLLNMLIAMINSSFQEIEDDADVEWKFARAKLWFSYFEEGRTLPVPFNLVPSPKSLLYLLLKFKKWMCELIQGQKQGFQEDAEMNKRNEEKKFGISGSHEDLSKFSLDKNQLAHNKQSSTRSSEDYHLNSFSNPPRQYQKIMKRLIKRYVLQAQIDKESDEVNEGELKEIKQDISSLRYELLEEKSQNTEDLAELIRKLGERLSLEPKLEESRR
TRPC4 inh: inhibitors of mouse TRPC4 channel. hit rate 0.39% among 300,000. HEK293 TRPC4beta/mu-opioid, DAMGO-evoked Fluo4 calcium flux; active compounds read low. B-score at 10 µM;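 active means B-score over 3 SD under the library average, no early fluorescence shift, positive overall ratio signal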
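Material: HEK293 cells with stable TRPC4beta plus mu-opioid receptor expression; probe or stimulus: DAMGO in two steps, submaximal then maximal; technique: Fluo4 calcium fluorescence by kinetic imaging, 5 s 1 Hz baseline; measure: integrated fluorescence ratio relative to baseline, converted to per-well B score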
TRPC6 inhibitor: blocks the mouse TRPC6 cation channel; B-score at 10 µM; hit rate 1.1% among 310,000; HEK293-TRPC6, membrane potential dye, ACh-evoked depolarization; active compounds read low;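 active means B-score under library mean minus 3 SD, initial fluorescence not abnormally high, positive integrated signal ratio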;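 further: B-score derived from integrated fluorescence ratio over the kinetic read; more negative B-score means stronger inhibition of depolarization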
An asterisk follows results filed as active; i = inactive; . = no result given. Most compounds without a hit are left out; they make up all but 2.3% or so of the library.

SMILES	TRPC4 PAM	TRPC4 act	TRPC6 activator	TRPC4 inh	TRPC6 inhibitor
COc1ccc(NC2=NC(=S)N(c3ccc(C)cc3)C23CCCCC3)cc1	i	i	i	i	i
COc1ccccc1C1=NOC(C)(c2sc(-c3ccc(Cl)cc3)nc2C)C1 (stereo unspecified)	i	i	i	i	i
O=[N+]([O-])c1ccc2c(c1)/C(=N\O)c1ccccc1-2	i	i	i	i	i
CN1CCN(c2ccc(Cl)cc2NC(=O)/C=C/c2ccc(F)cc2)CC1	13*	i	i	i	i
CN(C)C(CNC(=O)CCS(=O)(=O)c1ccccc1)c1ccccc1 (stereo unspecified)	i	96*	i	i	i
COc1ccc(NC(=S)NCC(c2ccco2)N2CCCC2)cc1 (stereo unspecified)	i	i	i	i	i
Clc1ccc(COc2ccccc2CNCc2cccnc2)cc1	i	i	i	-6*	i
CCCN(CCC)CCCNC(=O)CS(=O)Cc1nc(-c2ccc(OC)c(OC)c2)oc1C (stereo unspecified)	i	64*	i	i	i
OCCNCc1cccc(OCc2ccc(Cl)cc2)c1	i	i	i	i	i
O=C(Cc1ccccc1F)NC1CCCc2ccccc21 (stereo unspecified)	i	i	i	i	i
COc1ccc(C(=O)O)cc1S(=O)(=O)N(C)CCc1ccccn1	i	46*	i	i	i
O=C(CSc1c[nH]c2ccccc12)N1CCOCC1	i	i	i	i	i
CC1CCN(S(=O)(=O)c2ccc(Cl)cc2Br)CC1	i	i	i	i	i
Cc1cc(Cl)c(OCCCCNC(C)(C)C)c(Br)c1	i	i	12.4*	i	i
COCCN1CC(O)=C(c2nc3ccccc3c(=O)[nH]2)C1=N	i	i	i	i	i
COc1ccc(C(CCNCc2ccc(OC(C)C)cc2)C(C)C)cc1 (stereo unspecified)	i	i	i	i	i
CC(=O)n1cc([C@@H]2C=C(C(=O)NCc3ccccc3)O[C@H](OCc3ccc(CO)cc3)C2)c2ccccc21	15*	i	i	i	i
CCN(C(=O)CSc1nnc(-c2ccc(Cl)cc2)n1C)C1CCS(=O)(=O)C1 (stereo unspecified)	i	i	i	i	i
c1ccc(CN2CCN(c3nc(N4CCOCC4)c4ccccc4n3)CC2)cc1	i	i	i	i	-5.48*
CC1C(=O)N(Cc2ccccc2F)c2ccccc2N1C(=O)c1c(F)cccc1F (stereo unspecified)	10*	i	i	i	i
O=c1c(NCCc2ccc(Cl)cc2)c(-c2ccccc2)c1=O	14*	i	i	i	i
COCCn1nnnc1C(c1cccs1)N1CCN(c2nc3ccccc3s2)CC1 (stereo unspecified)	i	i	i	i	i
O=C(NC1CCS(=O)(=O)C1)c1ccc(S(=O)(=O)N2CCCC2)cc1 (stereo unspecified)	i	i	i	i	i
COc1ccc(NC(=S)Nc2ncccc2C)c(OC)c1	i	i	i	i	i
CCN1CCN(c2nc(N)c([N+](=O)[O-])c(Nc3ccc(C)cc3)n2)CC1	17*	i	i	i	i
SMILES	TRPC4 PAM	TRPC4 act	TRPC6 activator	TRPC4 inh	TRPC6 inhibitor
CCCN1CN(Cc2ccco2)c2nc3ccccc3n2C1	i	i	i	-6*	i
CC1C(=O)N2CCCc3cc(NC(=O)C(=O)NCc4cccnc4)cc1c32 (stereo unspecified)	i	i	i	i	i
Cc1cc(OCCCCn2ccnc2)cc(C)c1Cl	i	141*	i	i	i
Cc1cc(=O)n2[nH]c(N)c(N=Nc3ccccc3)c2n1	i	i	i	i	i
COc1ccc(NC2=NC(=S)N(c3cccc(C)c3)C23CCCCC3)cc1	i	i	i	i	i
COc1cc(OC)cc(C(=O)Nc2ccc(Nc3ccccc3)cc2)c1	i	i	i	i	-5.05*
CC1=C(C(=O)OCC(C)C)C(c2cccc(F)c2)N2C(=O)C(C)SC2=N1 (stereo unspecified)	i	i	i	i	i
NC(=O)NC(=O)COC(=O)CCCCCNS(=O)(=O)c1ccc2c(c1)OCCO2	i	i	i	i	i
CCCC1Cc2[nH]c(=O)c(C#N)cc2CO1 (stereo unspecified)	i	i	i	i	i
Clc1ccccc1OCCCn1ccnc1	i	i	i	i	i
COc1ccc(C(=O)Nc2ccc(O)c3ccccc23)cc1	i	i	i	i	i
O=c1c(/C=N/O)c(Nc2ccccc2)nc2ccccn12	i	i	i	i	i
C/C(=N\N1CCN(C)CC1)c1ccc(OC(F)F)cc1	i	i	i	i	i
C/C(=N\N1CCN(C)CC1)c1ccc(Cl)c(Cl)c1	15*	i	i	i	i
O=C(Nc1ccc(F)cc1)c1cc2ccccc2o1	i	i	i	i	i
Cc1nc2ccccc2c2oc(C(=O)NCCCN3CC(C)CC(C)C3)cc12 (stereo unspecified)	i	83*	i	i	i
Cn1cccc1C(=O)OCC(=O)c1cc2ccccc2o1	i	i	i	i	i
COc1ccc2nc(C)cc(Nc3ccc(C(=O)O)cc3)c2c1	i	i	i	i	i
COc1cc(OC)cc(C(=O)NCC2CCCO2)c1 (stereo unspecified)	i	i	i	i	i
S=c1[nH]nc(-c2ccncc2)n1/N=C/C(Cl)=C\c1ccccc1	12*	i	i	i	i
CCCCN(C)CCNC(=O)C(NC(=O)C1CCC(C)CC1)C(C)C (stereo unspecified)	i	52*	i	i	i
CCN1CCN(C(=O)C2c3cc(OC)c(OC)cc3C(=O)N(C)C2c2ccc(SC)cc2)CC1 (stereo unspecified)	i	67*	i	i	i
COc1ccccc1C(=O)COC(=O)c1nc(Cl)ccc1Cl	i	i	i	i	i
OCCn1c(CSc2nnc(-c3ccco3)n2-c2ccccc2)nc2ccc(Cl)cc21	i	i	i	i	i
CCCOc1ccc(-c2nc(SCc3ccccc3)[nH]c(=O)c2C#N)cc1OC	i	i	i	-7*	i
SMILES	TRPC4 PAM	TRPC4 act	TRPC6 activator	TRPC4 inh	TRPC6 inhibitor
CC1(C)CC(O)CC(C)(C)N1CC(O)COCCOc1ccc(Br)cc1 (stereo unspecified)	i	i	i	i	i
Cc1cc(Cl)c(OCCCN(C)C)c(Br)c1	i	i	i	i	i
O=C(Nc1cccc2ncccc12)c1cccc(F)c1	i	i	i	i	i
COc1ccccc1C(CCNCc1ccc(N(C)C)cc1)c1ccc(OC(C)C)cc1 (stereo unspecified)	i	47*	i	i	i
CCONc1ncnc2nonc12	i	i	i	i	i
Cn1cc(-c2nc3ccccc3[nH]2)c2ccccc21	i	i	i	-6*	i
CCN1CCCC(OC(=O)c2cc(-c3ccc(C)cc3)nc3ccccc23)C1 (stereo unspecified)	14*	i	i	i	i
Cc1cc(NCCCCO)n2c(nc3ccccc32)c1C#N	i	i	i	i	i

Screens deposited in PubChem by Johns Hopkins Ion Channel Center.
